Data from ChEMBL document CHEMBL1125254, “Allosteric modifiers of hemoglobin. 2. Crystallographically determined binding sites and hydrophobic binding/interaction analysis of novel hemoglobin oxygen effectors” (J Med Chem, 1991).

Experiment: Allosteric activity evaluated as the ratio of the oxygen pressure in mmHg between hemoglobin-compound and compound-free hemoglobin (control) solution at which 50% oxygen saturation's are respectively attained.
Procedure, shortened: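 Oxygen equilibrium of human hemoglobin solutions at 2.7 mM Hb with compound at 10 mM, in 50 mM HEPES pH 7.4. P50 ratios are averaged, with standard deviations reported.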

P50d/P50c	Structure (SMILES)
1.77	CC(C)(Oc1ccc(NC(=O)Nc2ccc(Cl)c(Cl)c2)cc1)C(=O)O
2.58	CC(C)(Oc1ccc(CNC(=O)c2ccc(Cl)cc2)cc1)C(=O)O
2.13	CC(C)(Oc1ccc(CNC(=O)c2cc(Cl)c(Cl)c(Cl)c2)cc1)C(=O)O
4.32	CC(C)(Oc1ccc(CC(=O)Nc2cc(Cl)cc(Cl)c2)cc1)C(=O)O
3.62	CC(C)(Oc1ccc(NC(=O)Nc2cc(Cl)cc(Cl)c2)cc1)C(=O)O
3.17	CC(C)(Oc1ccc(CC(=O)Nc2cc(Cl)c(Cl)c(Cl)c2)cc1)C(=O)O
1.74	CC(C)(Oc1ccc(CCNC(=O)c2ccc(Cl)cc2)cc1)C(=O)O
2.79	CC(C)(Oc1ccc(CC(=O)Nc2ccc(Cl)cc2)cc1)C(=O)O
2.48	CC(C)(Oc1ccc(CNC(=O)c2cc(Cl)cc(Cl)c2)cc1)C(=O)O
2.57	CC(C)(Oc1ccc(NC(=O)Nc2cc(Cl)c(Cl)c(Cl)c2)cc1)C(=O)O
